We go through eight molecules from ChEMBL document CHEMBL1147089, “Protein protein interaction inhibition (2P2I) combining high throughput and virtual screening: Application to the HIV-1 Nef protein” (Proc Natl Acad Sci U S A, 2007).

pKd: −log10 of the molar value. Calls of active or inactive are those of the source. The rule behind the calls is not given here.

Data set [1] in a line: Toxicity against african green monkey COS7 cells assessed as cell viability upto 100 uM. The note with it: chlorocebus aethiops, cos-7. Format: cell-based.
The subject of data set [2] is COS-7. In words: Inhibition of HIV1 Nef-SH3Hck interaction in COS7 cells at 20 uM after 36 hrs by mammalian two-hybrid assay. The data set is classed as cell-based. The note with it: Human immunodeficiency virus 1. An outline of the steps: (§1)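 Firefly luciferase reports interaction, Renilla luciferase (from GAL4–SH3Hck construct) normalizes transfection and viability; inhibition from reduced LucFF:LucRN ratio. Dose series 2–32 μM; screening at 20 μM.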

The nature of data set [3]: Binding affinity to HIV1 Nef by isothermal titration calorimetry method. On the set-up: species or system Human immunodeficiency virus 1. The method, boiled down: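 Nef57–205 dialyzed in ITC buffer (20 mM Hepes pH 7.0, 100 mM NaCl, 5% DMSO), 15–25 μM in cell; inhibitor 300–400 μM in same buffer (DMSO 5%) injected 10–15 μl every 300 s at 25°C; heat of dilution into buffer alone subtracted; apparent KD from titration.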

Data set [4] concerns Human immunodeficiency virus 1. As to the kind of experiment: Reduction of HIV1 Nef-mediated MHC class 1 down regulation in human PBMC after 3 hrs.
Data set [5] relates to Human immunodeficiency virus 1. In words: Reduction in HIV1 Nef-mediated CD4 down regulation in human PBMC after 3 hrs.
In data set [6] the test system is Human immunodeficiency virus 1. In words: Reduction of HIV1 Nef-SH3Hck protein interaction at 0.1 uM by GST pull-down method.
In data set [7] the target is T1, DNA-binding protein inhibitor ID-1 (Homo sapiens) (UniProt P41134).
T1 sequence (whole entry): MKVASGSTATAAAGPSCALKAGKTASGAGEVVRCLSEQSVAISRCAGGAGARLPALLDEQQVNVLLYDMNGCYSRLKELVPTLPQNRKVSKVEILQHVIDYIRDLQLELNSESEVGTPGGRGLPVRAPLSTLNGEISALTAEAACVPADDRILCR
In words: Reduction of Id-MyoD interaction in COS7 cells at 32 uM after 36 hrs by mammalian two-hybrid assay. Format: cell-based. On the set-up: scale not given: the % may be the effect or the level left. The note with it: COS-7. An outline of the steps: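 Specificity counterscreen: Id–MyoD mammalian two-hybrid in COS7 cells, compounds at 2, 4, 8, 16, 32 μM for 36 h; read-out as normalized firefly:Renilla luciferase ratio.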

In data set [8] the test system is COS-7. In words: Reduction of HIV1 Nef-SH3Hck protein interaction in COS7 cells assessed as reduction of LucFF:LucRN ratio at 32 uM after 36 hrs by mammalian two-hybrid assay. The data set is classed as cell-based. The arrangement: scale not given: the % may be the effect or the level left. The note with it: Human immunodeficiency virus 1. The method, boiled down:
as §1

What is called inhibition is the change of the read-out against control, counted positive when it falls. What is called pKd is the negative decadic logarithm of the Kd, by convention in mol/L. On to `CC(C)(C)c1ccc(OCC(=O)Nc2cccc(C(=O)O)c2)cc1`, for which the Activity entry in data set [1] is “Non-toxic”. This molecule also displayed an inhibition with COS-7 [2] of 75%. The same molecule had a negative logarithm of the Kd (pKd) in data set [3] of 6.01.
`O=C(O)CCC(=O)c1ccc2ccc3cccc4ccc1c2c34` registered an inhibition in the data set on COS-7 [2] of 58.4%.
The molecule `COc1cc2ccccc2c2cc([N+](=O)[O-])oc12` displayed an inhibition in the data set with COS-7 [2] of 53.8%. In data set [3], the pKd is 4.96.
For the molecule `c1ccc(/C(=N/Nc2nc3ccccc3s2)c2ccccn2)cc1.c1ccc(/C(=N\Nc2nc3ccccc3s2)c2ccccn2)cc1`, the inhibition in the data set on COS-7 [2] was 57.2%.
For `O=C(O)CCCc1ccc2ccc3ccccc3c2c1`, in the data set with COS-7 [2], the inhibition is 63.2%. The pKd in data set [3] is 5.17.
In the case of `Cc1cc(OCc2nc(N)nc(N)c2-c2ccc(Cl)c(Cl)c2)ccc1[N+](=O)[O-]`, the inhibition with COS-7 [2] was 57.5%.
Regarding `CC(C)(C)c1ccc(OC(=O)Nc2ccc(O)c(C(=O)O)c2)cc1`, the Activity result is “Non-toxic” in data set [1], “Dose-dependent effect” in data set [4], 17% in data set [7] and 77% in the data set on COS-7 [8]. The molecule further displayed an inhibition with COS-7 [2] of 73.4%. For the same molecule, the result in data set [5] was inactive. Also, the outcome in data set [6] was Active. Also, the negative-log Kd (pKd) in data set [3] was 5.74.
For the molecule `CN(C)c1ccc2nc3c(C(=O)O)cc(=O)c(O)c-3oc2c1`, the inhibition in the data set on COS-7 [2] was 80.4%. In data set [3], this molecule gave a negative-log Kd (pKd) of 5.89.
